Assays:
[1] = Oral bioavailability in Sprague-Dawley rat at 10 mg/kg by LC-MS/MS method; format: ADME, organism-based; conditions: in vivo
In short: (§1)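 Single-dose PK: iv bolus 2 mg/kg in 5% DMSO/40% PEG400/55% saline and/or oral gavage 10 mg/kg as 0.445% microcrystalline cellulose microsuspension; BALB/C nude mice (15−20 g, N = 16 per arm) or male Sprague−Dawley rats (250 ± 20 g, N = 3). Blood at eight (po) or nine (iv) time points into sodium heparin, plasma by LC-MS/MS, noncompartmental analysis.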

[2] = Volume of distribution at steady state in Sprague-Dawley rat at 10 mg/kg, po or 2 mg/kg, iv by LC-MS/MS method; format: ADME, organism-based; conditions: in vivo, read-out: Vdss; in short: as §1
[3] = Clearance in Sprague-Dawley rat at 10 mg/kg, po or 2 mg/kg, iv by LC-MS/MS method; format: ADME, organism-based; conditions: in vivo
In short: (§2)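 Male Sprague−Dawley rats (250 ± 20 g; N = 3); iv bolus 2 mg/kg in 5% DMSO/40% PEG400/55% saline and/or gavage 10 mg/kg in 0.445% microcrystalline cellulose microsuspension; plasma from heparinized blood at eight (po) or nine (iv) time points, LC-MS/MS, noncompartmental analysis.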

[4] = AUC in Sprague-Dawley rat at 10 mg/kg, po or 2 mg/kg, iv by LC-MS/MS method; format: ADME, organism-based; conditions: plasma; in short: as §2
[5] = Cmax in Sprague-Dawley rat at 10 mg/kg, po or 2 mg/kg, iv by LC-MS/MS method; format: ADME, organism-based; conditions: in vivo; in short: as §2
[6] = Tmax in Sprague-Dawley rat at 10 mg/kg, po or 2 mg/kg, iv by LC-MS/MS method; format: ADME, organism-based; conditions: in vivo; in short: as §1
[7] = Clearance in mouse liver microsomes at 1 uM incubated for 10 mins by LC-MS/MS method; format: ADME, Microsome
In short: (§3)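 Liver microsomes (human or mouse, 0.5 mg/mL) in 100 mM potassium phosphate pH 7.4 with 1 μM compound, prewarmed 10 min at 37 °C, started with NADPH (10 mM); stopped at 0, 3, 6, 9, 15, 30 min with ice-cold methanol containing tolbutamide internal standard; LC-MS/MS. Hepatic clearance (mL/min/kg) calculated from intrinsic clearance.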

[8] = Clearance in human liver microsomes at 1 uM incubated for 10 mins by LC-MS/MS method; format: ADME, Microsome; in short: as §3
[9] = target: Histone deacetylase (Homo sapiens) (UniProt Q13547+O15379+Q9UBN7+Q92769+Q9UQL6+Q8WUI4+Q9BY41+Q96DB2+P56524+Q9UKV0+Q969S8); experiment: Inhibition of Class 1 histone deacetylase in human HeLa cells assessed as induction in p21 protein expression at 3 uM incubated for 16 hrs by luciferase reporter gene assay relative to HDAC inhibitor entinostat; format: cell-based; set-up: scale not given: the % may be the effect or the level left
[10] = Oral bioavailability in BALB/C mouse at 5 mg/kg by LC-MS/MS method; format: ADME, organism-based; conditions: in vivo
In short: (§4)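 BALB/C nude mice (15−20 g) given 5 mg/kg po and 1 mg/kg iv; blood collected at eight (po) or nine (iv) time points into sodium heparin tubes, plasma stored at −20 °C, measured by LC-MS/MS and analysed noncompartmentally.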

[11] = Volume of distribution at steady state in BALB/C mouse at 5 mg/kg, po or 1 mg/kg, iv by LC-MS/MS method; format: ADME, organism-based; conditions: in vivo, read-out: Vdss
In short: (§5)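 Nude-mouse PK at reduced doses, 1 mg/kg iv bolus (5% DMSO, 40% PEG400, 55% saline) and 5 mg/kg oral gavage (microcrystalline cellulose microsuspension); plasma from serial heparinized blood samples (eight po, nine iv time points) quantified by LC-MS/MS, parameters by noncompartmental methods.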

[12] = Clearance in BALB/C mouse at 5 mg/kg, po or 1 mg/kg, iv by LC-MS/MS method; format: ADME, organism-based; conditions: in vivo; in short: as §4
[13] = AUC in BALB/C mouse at 5 mg/kg, po or 1 mg/kg, iv by LC-MS/MS method; format: ADME, organism-based; conditions: plasma; in short: as §4
[14] = Half life in BALB/C mouse at 5 mg/kg, po or 1 mg/kg, iv by LC-MS/MS method; format: ADME, organism-based; conditions: in vivo; in short: as §4
[15] = Cmax in BALB/C mouse at 5 mg/kg, po or 1 mg/kg, iv by LC-MS/MS method; format: ADME, organism-based; conditions: in vivo; in short: as §4
[16] = Tmax in BALB/C mouse at 5 mg/kg, po or 1 mg/kg, iv by LC-MS/MS method; format: ADME, organism-based; conditions: in vivo; in short: as §5
[17] = target: T1, Cytochrome P450 1A2 (Homo sapiens, UniProt P05177); experiment: Inhibition of CYP1A2 in human liver microsomes in presence of NADPH by LC-MS/MS method; format: ADME, Microsome
T1 sequence (P05177 whole entry): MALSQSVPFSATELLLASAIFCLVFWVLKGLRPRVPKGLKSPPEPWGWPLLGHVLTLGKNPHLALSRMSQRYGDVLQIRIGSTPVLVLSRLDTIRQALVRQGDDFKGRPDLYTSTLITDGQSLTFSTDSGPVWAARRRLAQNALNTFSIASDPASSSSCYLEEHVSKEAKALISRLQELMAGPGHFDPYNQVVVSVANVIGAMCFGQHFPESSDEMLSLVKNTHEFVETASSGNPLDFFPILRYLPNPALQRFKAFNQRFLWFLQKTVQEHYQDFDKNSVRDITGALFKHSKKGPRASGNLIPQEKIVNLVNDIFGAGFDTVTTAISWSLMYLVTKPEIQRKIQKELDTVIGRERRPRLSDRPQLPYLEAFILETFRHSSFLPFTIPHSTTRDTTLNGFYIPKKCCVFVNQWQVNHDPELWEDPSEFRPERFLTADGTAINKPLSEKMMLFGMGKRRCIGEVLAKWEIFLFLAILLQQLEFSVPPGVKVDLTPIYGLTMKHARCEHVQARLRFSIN

[18] = target: Cytochrome P450 2C19 (Homo sapiens, UniProt P33261); experiment: Inhibition of CYP2C19 in human liver microsomes in presence of NADPH by LC-MS/MS method; format: ADME, Microsome
Sequence of Cytochrome P450 2C19 (P33261 whole entry): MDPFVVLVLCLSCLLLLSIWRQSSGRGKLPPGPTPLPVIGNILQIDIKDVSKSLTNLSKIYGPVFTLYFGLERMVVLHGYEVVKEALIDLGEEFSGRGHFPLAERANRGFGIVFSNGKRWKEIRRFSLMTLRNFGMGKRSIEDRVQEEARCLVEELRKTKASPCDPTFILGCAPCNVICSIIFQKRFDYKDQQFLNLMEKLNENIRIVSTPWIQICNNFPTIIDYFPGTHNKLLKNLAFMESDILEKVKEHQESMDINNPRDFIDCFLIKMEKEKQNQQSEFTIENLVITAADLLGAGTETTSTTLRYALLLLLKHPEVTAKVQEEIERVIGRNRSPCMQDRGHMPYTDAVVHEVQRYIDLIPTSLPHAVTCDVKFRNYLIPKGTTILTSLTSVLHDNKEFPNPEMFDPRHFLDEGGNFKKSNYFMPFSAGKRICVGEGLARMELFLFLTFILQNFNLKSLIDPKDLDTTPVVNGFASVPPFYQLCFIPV

[19] = target: Cytochrome P450 2C9 (Homo sapiens, UniProt P11712); experiment: Inhibition of CYP2C9 in human liver microsomes in presence of NADPH by LC-MS/MS method; format: ADME, Microsome
Sequence of Cytochrome P450 2C9 (P11712 whole entry): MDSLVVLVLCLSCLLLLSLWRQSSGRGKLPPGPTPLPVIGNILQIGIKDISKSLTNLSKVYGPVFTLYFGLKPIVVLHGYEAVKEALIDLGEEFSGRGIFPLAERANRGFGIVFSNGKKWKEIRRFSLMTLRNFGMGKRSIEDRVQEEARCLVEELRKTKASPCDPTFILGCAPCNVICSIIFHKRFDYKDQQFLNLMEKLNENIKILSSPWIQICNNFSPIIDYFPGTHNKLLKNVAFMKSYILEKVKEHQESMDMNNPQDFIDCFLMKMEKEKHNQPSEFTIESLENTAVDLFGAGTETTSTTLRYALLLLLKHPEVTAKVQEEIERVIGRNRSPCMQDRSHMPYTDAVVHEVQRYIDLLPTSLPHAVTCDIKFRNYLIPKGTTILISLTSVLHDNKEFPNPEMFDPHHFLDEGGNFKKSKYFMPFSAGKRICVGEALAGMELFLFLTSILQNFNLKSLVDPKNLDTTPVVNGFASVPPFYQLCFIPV

[20] = target: Cytochrome P450 3A4 (Homo sapiens, UniProt P08684); experiment: Inhibition of CYP3A4 in human liver microsomes in presence of NADPH by LC-MS/MS method; format: ADME, Microsome
Sequence of Cytochrome P450 3A4 (P08684 whole entry): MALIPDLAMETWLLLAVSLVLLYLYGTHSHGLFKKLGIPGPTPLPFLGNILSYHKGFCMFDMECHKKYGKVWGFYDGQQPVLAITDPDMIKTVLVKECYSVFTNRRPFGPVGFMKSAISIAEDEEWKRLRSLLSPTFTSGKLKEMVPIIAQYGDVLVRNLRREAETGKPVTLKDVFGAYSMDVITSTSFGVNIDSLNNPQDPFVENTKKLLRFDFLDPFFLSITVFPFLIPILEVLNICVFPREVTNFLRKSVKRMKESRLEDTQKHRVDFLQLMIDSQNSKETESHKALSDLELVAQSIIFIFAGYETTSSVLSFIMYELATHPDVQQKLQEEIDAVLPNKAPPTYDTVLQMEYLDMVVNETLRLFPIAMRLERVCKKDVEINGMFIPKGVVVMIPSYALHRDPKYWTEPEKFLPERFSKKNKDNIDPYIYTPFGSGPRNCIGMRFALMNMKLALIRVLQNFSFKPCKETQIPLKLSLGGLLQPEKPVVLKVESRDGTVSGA

[21] = target: Cytochrome P450 2D6 (Homo sapiens, UniProt P10635); experiment: Inhibition of CYP2D6 in human liver microsomes in presence of NADPH by LC-MS/MS method; format: ADME, Microsome
Sequence of Cytochrome P450 2D6 (P10635 whole entry): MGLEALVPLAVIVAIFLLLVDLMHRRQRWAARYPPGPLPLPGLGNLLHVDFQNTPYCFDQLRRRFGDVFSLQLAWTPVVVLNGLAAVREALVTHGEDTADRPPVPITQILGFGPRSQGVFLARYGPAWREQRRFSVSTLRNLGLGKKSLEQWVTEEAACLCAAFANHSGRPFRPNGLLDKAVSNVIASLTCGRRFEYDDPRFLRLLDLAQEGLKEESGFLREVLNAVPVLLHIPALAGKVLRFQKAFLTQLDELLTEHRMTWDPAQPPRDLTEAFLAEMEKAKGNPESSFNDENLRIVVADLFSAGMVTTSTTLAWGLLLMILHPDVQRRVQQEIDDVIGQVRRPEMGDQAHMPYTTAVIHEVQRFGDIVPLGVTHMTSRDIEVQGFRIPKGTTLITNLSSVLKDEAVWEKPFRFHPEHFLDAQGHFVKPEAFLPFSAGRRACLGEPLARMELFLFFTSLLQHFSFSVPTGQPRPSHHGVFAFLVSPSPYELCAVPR

[22] = Oral bioavailability in BALB/C mouse at 10 mg/kg by LC-MS/MS method; format: ADME, organism-based; conditions: BALB/C, in vivo
In short: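 Bioavailability from single-dose iv (2 mg/kg, 5% DMSO/40% PEG400/55% saline) and oral gavage (10 mg/kg, 0.445% microcrystalline cellulose microsuspension) studies in BALB/C nude mice (N = 16 per arm); plasma at eight (po) or nine (iv) time points, LC-MS/MS, noncompartmental analysis.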

[23] = Volume of distribution at steady state in BALB/C mouse at 10 mg/kg, po or 2 mg/kg, iv by LC-MS/MS method; format: ADME, organism-based; set-up: unit not given here; conditions: in vivo, read-out: Vdss; in short: as §1
[24] = Clearance in BALB/C mouse at 10 mg/kg, po or 2 mg/kg, iv by LC-MS/MS method; format: ADME, organism-based; conditions: in vivo
In short: (§6)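 Female-unspecified BALB/C nude mice (15−20 g, N = 16 per arm); iv bolus 2 mg/kg in 5% DMSO/40% PEG400/55% saline and/or oral gavage 10 mg/kg as 0.445% microcrystalline cellulose microsuspension. Blood sampled at nine (iv) or eight (po) time points into sodium heparin tubes; plasma by LC-MS/MS; noncompartmental analysis.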

[25] = AUC in BALB/C mouse at 10 mg/kg, po or 2 mg/kg, iv by LC-MS/MS method; format: ADME, organism-based, Plasma; conditions: BALB/C, plasma; in short: as §6
[26] = Half life in BALB/C mouse at 10 mg/kg, po or 2 mg/kg, iv by LC-MS/MS method; format: ADME, organism-based; conditions: BALB/C, in vivo; in short: as §6
[27] = Cmax in BALB/C mouse at 10 mg/kg, po or 2 mg/kg, iv by LC-MS/MS method; format: ADME, organism-based; conditions: BALB/C, in vivo; in short: as §6
[28] = Tmax in BALB/C mouse at 10 mg/kg, po or 2 mg/kg, iv by LC-MS/MS method; format: ADME, organism-based; conditions: BALB/C, in vivo; in short: as §1
[29] = target: Voltage-gated inwardly rectifying potassium channel KCNH2 (Homo sapiens, UniProt Q12809); experiment: Inhibition of human ERG expressed in CHO cells by patch clamp method; format: cell-based
Sequence of Voltage-gated inwardly rectifying potassium channel KCNH2 (Q12809 whole entry): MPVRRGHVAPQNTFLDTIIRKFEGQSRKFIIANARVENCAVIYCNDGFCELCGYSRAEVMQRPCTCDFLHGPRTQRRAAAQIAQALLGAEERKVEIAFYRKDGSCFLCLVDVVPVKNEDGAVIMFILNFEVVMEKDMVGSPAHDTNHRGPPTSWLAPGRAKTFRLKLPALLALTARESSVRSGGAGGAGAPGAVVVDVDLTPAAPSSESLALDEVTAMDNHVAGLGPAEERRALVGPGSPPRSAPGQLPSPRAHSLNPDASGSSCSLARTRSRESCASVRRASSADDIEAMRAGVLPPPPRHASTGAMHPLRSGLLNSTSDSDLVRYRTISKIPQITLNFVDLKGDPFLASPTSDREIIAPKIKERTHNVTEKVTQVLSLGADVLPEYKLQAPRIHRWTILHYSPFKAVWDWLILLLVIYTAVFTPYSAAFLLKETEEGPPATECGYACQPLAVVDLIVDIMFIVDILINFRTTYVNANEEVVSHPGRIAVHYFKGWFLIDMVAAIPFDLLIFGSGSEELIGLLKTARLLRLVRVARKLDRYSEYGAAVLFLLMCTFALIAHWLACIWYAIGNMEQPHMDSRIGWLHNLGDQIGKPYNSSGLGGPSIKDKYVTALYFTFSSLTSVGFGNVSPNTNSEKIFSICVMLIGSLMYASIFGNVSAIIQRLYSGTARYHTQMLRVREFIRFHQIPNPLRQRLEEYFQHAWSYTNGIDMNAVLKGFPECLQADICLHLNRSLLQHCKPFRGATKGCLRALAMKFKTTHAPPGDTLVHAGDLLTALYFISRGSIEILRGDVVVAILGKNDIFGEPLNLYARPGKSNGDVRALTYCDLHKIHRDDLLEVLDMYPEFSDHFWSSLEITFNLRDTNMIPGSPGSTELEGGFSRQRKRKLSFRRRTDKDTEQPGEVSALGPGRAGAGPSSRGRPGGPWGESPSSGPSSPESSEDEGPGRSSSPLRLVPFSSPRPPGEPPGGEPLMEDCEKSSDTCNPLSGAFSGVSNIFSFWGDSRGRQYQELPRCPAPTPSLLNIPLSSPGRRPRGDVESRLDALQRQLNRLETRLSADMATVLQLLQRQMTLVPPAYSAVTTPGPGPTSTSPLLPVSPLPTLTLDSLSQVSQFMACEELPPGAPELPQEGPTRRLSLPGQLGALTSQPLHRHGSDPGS

## CN1C[C@H](C(=O)Nc2ccc(Cl)cc2)[C@@H](c2ccc(/C=C/C(=O)Nc3ccccc3N)nn2)C1 (racemic)
[1]
  bioavailability: 9%
[2]
  Vd: 19 L
[3]
  clearance: 120 mL/min/kg
[4]
  AUC: 116 ng·h/mL
[5]
  Cmax: 33 ng/mL
[6]
  Tmax: 4 h
[7]
  CLhep predicted at 1 µM: 41 mL/min/kg
[8]
  CLhep predicted at 1 µM: 12 mL/min/kg
[9]
  Activity: > 300%

## CN1C[C@H](C(=O)Nc2ccc(F)cc2)[C@@H](c2ccc(/C=C/C(=O)Nc3ccccc3N)cc2)C1 (racemic)
[10]
  bioavailability: 95%
[11]
  Vd: 16 L
[12]
  clearance: 127 mL/min/kg
[13]
  AUC: 624 ng·h/mL
[14]
  half-life: 5 h
[15]
  Cmax: 170 ng/mL
[16]
  Tmax: 2 h
[7]
  CLhep predicted at 1 µM: 34 mL/min/kg
[8]
  CLhep predicted at 1 µM: 5 mL/min/kg
[9]
  Activity: 250%

## Nc1ccccc1NC(=O)/C=C/c1ccc([C@H]2CN(CCO)C[C@@H]2C(=O)Nc2ccc(Cl)cc2)cc1 (racemic)
[17]
  IC50: 26 µM
[18]
  IC50: 10 µM
[19]
  IC50: 3 µM
[20]
  IC50: 2 µM
[21]
  IC50: 2 µM
[22]
  bioavailability: 58%
[23]
  Vd: 4.1
[24]
  clearance: 20 mL/min/kg
[25]
  AUC: 7100 ng·h/mL
[26]
  half-life: 15 h
[27]
  Cmax: 957 ng/mL
[28]
  Tmax: 0.25 h
[7]
  CLhep predicted at 1 µM: 24 mL/min/kg
[8]
  CLhep predicted at 1 µM: 11 mL/min/kg
[9]
  Activity: 100%
[29]
  IC50: 15 µM

## CN1C[C@H](C(=O)Nc2ccc(Cl)cc2)[C@@H](c2ccc(/C=C/C(=O)Nc3ccccc3N)cn2)C1 (racemic)
[10]
  bioavailability: 19%
[11]
  Vd: 4 L
[12]
  clearance: 79 mL/min/kg
[13]
  AUC: 204 ng·h/mL
[14]
  half-life: 4.6 h
[15]
  Cmax: 60 ng/mL
[16]
  Tmax: 0.17 h
[7]
  CLhep predicted at 1 µM: 36 mL/min/kg
[8]
  CLhep predicted at 1 µM: 6 mL/min/kg
[9]
  Activity: 100%

Source: ChEMBL document CHEMBL2177000, “Pharmacokinetic optimization of class-selective histone deacetylase inhibitors and identification of associated candidate predictive biomarkers of hepatocellular carcinoma tumor response” (J Med Chem, 2012)
